Screening data deposited in PubChem by several laboratories.
T cruzi repl: blocks replication of Trypanosoma cruzi | T. cruzi beta-gal in NIH3T3, luminescence, 90 h | inhibition, % (concentration not given with the values) | 300,000 compounds, 1.4% hits | AID 1885;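 active = mean inhibition across valid replicates above about 55%, limit read from the data; inconclusive = mean below that limit but half or more replicates reach it; inactive = mean below it, under half of replicates reach it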;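 also: signal also drops with host cell toxicity which is not excluded here; 0% = plate median of DMSO wells and 100% = zero luminescence signal; higher percent means less beta-gal luminescence so fewer parasites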
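compound dosing = single 50 nL compound addition per well in DMSO | material = NIH/3T3 host cells with β-galactosidase reporter T. cruzi | input = 5,000 host fibroblasts per well | timing = ≥90 h infection period, 3 h prior cell attachment | read-out basis = percent inhibition of parasite-derived β-gal signal | detection = GalScreen β-gal luminescence, detergent lysis, 60 min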
Hsp70 act: Hsp70 transcriptional activation, primary screen | activation, % at 10 µM | 200,000 compounds, 0.04% hits | AID 1203 | HeLa Hsp70 promoter luciferase reporter, luminescence; scaled: vehicle 0, proteasome-inhibitor control 100%;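 active = activation above the mean across all tested compounds plus 3 SD, cutoff set per campaign, cut at about 5.5% in these data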;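 also: 100% = MG132 at 30 µM as the positive control and 0% = DMSO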
L major viab: inhibitors of Leishmania major promastigote growth. Leishmania major promastigotes, resazurin fluorescence viability. inhibition, % at 10 µM. 200,000 compounds, 9% hits. AID 1063; in the data active = inhibition above about 50%;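 also: promastigotes grown with compound for 44 hours at 28 °C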
HSF1 activator: increases HSF-1 driven luciferase reporter signal. NIH3T3-HGL HSF-1 luciferase reporter, MG132, 8 h; 100% = twice DMSO control signal. activation, % at 9 µM. 300,000 compounds, 1.7% hits. AID 504408;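 active = mean replicate activation of at least 50% with a set share of replicates each reaching 50%; inconclusive = only one of those two conditions met; inactive = mean below 50% and too few replicates reaching it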;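 also: 0% = median of the neutral control wells and 100% = twice that signal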
HSF1 inhib: HSF1 inhibition. NIH3T3-HGL HSE-luciferase, MG132-induced, luminescence 8 h; active compounds read low. activity change, negative = inhibition, % at 7.5 µM (by protocol). 300,000 compounds, 0.77% hits. AID 2098;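 active = more than half of replicate wells show activity change below -50%, luminescence cut by over half; inconclusive = some wells, but at most half, below -50%; inactive = no replicate well below -50%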;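 also: luciferase reports HSF-1 transcriptional activity via heat shock element; 0% = median of DMSO wells and -100% = zero luminescence signal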
Numbers without * were called inactive; ? = inconclusive; · = no result shown. Only a selection was taken, and hits are over-represented in it overall.

SMILES	T cruzi repl	Hsp70 act	L major viab	HSF1 activator	HSF1 inhib
CC1Cc2ccccc2N1S(=O)(=O)c1cccc(C(=O)N2CCN(c3ncccn3)CC2)c1 (stereo not given)	6	0	77*	6	2
O=[N+]([O-])c1cccc(OCC(O)CN2CCN(S(=O)(=O)c3cc(Cl)ccc3Cl)CC2)c1 (stereo not given)	27	·	·	4	10
C#CCNC(=O)C1=C[C@@H](C2CCCCC2)C[C@@H](OCc2ccc(CO)cc2)O1	11	0	96*	-4	7
COc1cccc(CNc2cccc(C(F)(F)F)c2)c1O	0	0	7	7	2
COc1ccccc1N(C(=O)c1ccncc1)c1nc(-c2ccc([N+](=O)[O-])cc2)cs1	62*	0	99*	-12	-2
Cc1cc(C(=O)OCC(=O)Nc2ccccc2[N+](=O)[O-])c2ccccc2n1	-19	0	-5	-7	-14
CSc1ccc(N=Nc2c(C)[nH]n(C)c2=O)cc1	0	·	·	16	20
COc1cc(/C=N/NC(=O)Cn2cnc3ccccc3c2=O)ccc1O	-2	·	·	6	2
O=C(/C=C/c1cccc([N+](=O)[O-])c1)Nn1c(-c2ccccc2F)nc2ccccc2c1=O	5	0	-2	8	12
OCCNc1nc(-c2ccccc2)nc2ccccc12	-9	0	20	46	9
c1ccc(-n2ncc3c(NCc4cccnc4)ncnc32)cc1	52	0	61*	38	10
CC(=O)c1ccc(N=C2SCCCN2C(=O)C2CCCC2)cc1	4	0	64*	-8	3
C=C(C)C1CC=C(CN2CCC(C(=O)OCC)CC2)CC1 (stereo not given)	8	0	95*	-32	-12
COC(=O)c1ncccc1SC	-6	0	28	0	1
CC1CCN(c2ccc(-c3ccc(NC(=O)C(F)(F)F)cc3)nn2)CC1	3	·	·	-18	-8
O=C(NCC(=O)N1CCN(C(=O)c2ccco2)CC1)c1ccc(Br)cc1	-7	·	·	24	1
CCOC(=O)c1ccc(NC(=O)CSc2nnc(CNC(=O)c3ccccc3F)o2)cc1	10	0	91*	6	-2
COc1ccc(C2c3c(ncn(Cc4ccco4)c3=N)Oc3ccc4ccccc4c32)cc1 (stereo not given)	9	0	99*	69*	18
NS(=O)(=O)c1ccc(NC(=S)Nc2cc(Cl)c(Cl)cc2Cl)cc1	-19	0	47	1	-4
Nc1nc2n(n1)C(c1cccs1)CC(c1ccc(Br)cc1)N2 (stereo not given)	74*	0	-2	6	-1
COc1ccc(/C=C/C(=O)N2CCCc3ccccc32)cc1	7	0	60*	18	13
O=C(NC1CCCC1)c1ccc([N+](=O)[O-])s1	72*	0	98*	-4	-13
CC1(C)CC(=O)C=C(Nc2ccc(C(=O)O)c(O)c2)C1	-11	·	·	-7	-4
CC1CCN(S(=O)(=O)c2cc([N+](=O)[O-])ccc2Cl)CC1	35	0	55*	12	11
Cn1nc([N+](=O)[O-])nc1Oc1ccccc1F	74*	0	-2	1	-11
SMILES	T cruzi repl	Hsp70 act	L major viab	HSF1 activator	HSF1 inhib
CN(Cc1ccccc1)c1nc2c(c(=O)n(C)c(=O)n2C)n1CCSc1ncccn1	2	0	-2	9	0
N#Cc1nc(Cc2cccc3ccccc23)oc1NCCN1CCCCC1	0	0	65*	5	-1
O=C(CCN1CCC(c2ccccc2)C1)c1ccccc1 (stereo not given)	14	0	48	7	3
CCN1CCCc2cc(CN(CCN3CCOCC3)C(=S)Nc3ccc(OC)c(Cl)c3)ccc21	59*	0	-3	-1	1
Cc1cccc(C(=O)N/C(=C\c2ccco2)C(=O)N2CCCC2)c1	-14	·	·	12	0
CCCc1nc(SCc2ccccn2)c2c(=O)n(C)c(=O)n(C)c2n1	13	0	2	10	7
CSc1nc2ccc(NS(=O)(=O)c3ccccc3F)cc2s1	7	0	59*	3	-4
Cc1sc(NC(=O)c2ccco2)c(C(c2ccc(F)cc2)N2CCN(C)CC2)c1C (stereo not given)	8	1	51*	32	16
